# In ChEMBL document CHEMBL4339193, “Phenotypic Screening-Based Identification of 3,4-Disubstituted Piperidine Derivatives as Macrophage M2 Polarization Modulators: An Opportunity for Treating Multiple Sclerosis” (J Med Chem, 2019):
# The source made the active and inactive calls. The rule behind the calls is not given here.
# Legend:
# Mus musculus [1] = assay: Antiinflammatory activity in C57BL/6J mouse model of MOG (35 to 55 residues)/pertussis toxin/complete Freund's adjuvant-induced experimental allergic encephalomyelitis assessed as effect on dendritic cell population in spleen by measuring change in CD11c level at 200 mg/kg, ig administered daily starting from 7 days post-immunization measured after 13 to 19 days post-immunization by flow cytometry analysis; assay type: functional, organism-based
# Summary of the method: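 MOG35-55/CFA EAE mice were dosed daily in saline from day 7 and sampled between days 13 and 19. Spleens and dLNs were mechanically dissociated to single cells. CNS cells came from collagenase IV digestion and a 70%/30% Percoll gradient. Cells were surface-stained with fluorochrome antibodies, including CD4, CD11b, CD11c and MHC-II, and analysed by flow cytometry.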
# Mus musculus [2] = assay: (§1) Inhibition of M1 polarization in C57BL/6J mouse model of MOG (35 to 55 residues)/pertussis toxin/complete Freund's adjuvant-induced experimental allergic encephalomyelitis assessed as CD86 level in CNS at 200 mg/kg, ig administered daily starting from 7 days post-immunization measured after 13 to 19 days post-immunization by flow cytometry analysis (reference value: 26.3%); assay type: functional; set-up: scale not given: the % may be the effect or the level left
# Summary of the method: (§2)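 MOG35-55/CFA EAE mice were dosed daily in saline from day 7 and sampled between days 13 and 19. Cells came from spleen and dLN by mechanical dissociation and from CNS by collagenase IV/Percoll. They were stained for F4/80 with CD206 (M2) or CD86 (M1), and each was read by flow cytometry as a percentage of total F4/80+ macrophages.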
# Mus musculus [3] = assay: as §1, with “Induction” for “Inhibition”, “M2” for “M1”, “CD206” for “CD86”, “7.8%)” for “26.3%)”; assay type: functional; summary of the method: as §2
# Mus musculus [4] = assay: as §1, with “Induction” for “Inhibition”, “M2” for “M1”, “CD206” for “CD86”, “draining lymph nodes” for “CNS”, “6.5%)” for “26.3%)”; assay type: functional; summary of the method: as §2
# BMDM = assay: Inhibition of LPS-induced M1 polarization in C57BL/6J mouse BMDM cells assessed as down regulation of Mcp1 mRNA expression at 300 nM measured after 24 hrs by qRT-PCR analysis; assay type: functional, cell-based
# Summary of the method: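 BMDMs pre-incubated 24 h with 50 ng/ml LPS to induce M1, then treated 24 h with 300 nM compound. Total RNA extracted with Trizol; Mcp1, Inos and Cd86 mRNA measured by qRT-PCR. Mean ± SEM.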
# RAW264.7 [5] = assay: Inhibition of M1 polarization in mouse RAW264.7 cells assessed as down regulation of TNFSF15 mRNA expression at 300 nM measured after 24 hrs by qRT-PCR analysis; assay type: functional, cell-based
# RAW264.7 [6] = assay: Inhibition of M1 polarization in mouse RAW264.7 cells assessed as down regulation of TNFRSF10C mRNA expression at 300 nM measured after 24 hrs by qRT-PCR analysis; assay type: functional, cell-based
# RAW264.7 [7] = assay: Inhibition of M1 polarization in mouse RAW264.7 cells assessed as down regulation of IL6 mRNA expression at 300 nM measured after 24 hrs by qRT-PCR analysis; assay type: functional, cell-based
# RAW264.7 [8] = assay: Modulation of M2 polarization in mouse RAW264.7 cells assessed as up regulation of CD163 mRNA expression at 300 nM measured after 24 hrs by qRT-PCR analysis; assay type: functional, cell-based
# [9] = Half life in Sprague-Dawley rat at 10 mg/kg, iv administered as single dose by LC/MS analysis; assay type: ADME, organism-based; conditions: in vivo
# Summary of the method: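 Single dose in rats; venous blood (100 µL) drawn at 0, 0.5, 1, 2, 4, 8 and 12 h, plasma separated by centrifugation and held at -20 °C. Compound measured by LC/MS; Cmax, Tmax, t1/2 and AUC derived from the concentration–time data.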
# RAW264.7 [10] = assay: Modulation of M1 polarization in mouse RAW264.7 cells assessed as change in Mcp1 mRNA expression at 300 nM measured after 24 hrs by qRT-PCR analysis relative to control; assay type: functional, cell-based; conditions: RAW264.7, 24 h, read-out: FC
# Summary of the method: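 RAW264.7 cells (DMEM, 10% FBS) exposed 24 h to 300 nM compound alone; LPS 50 ng/ml as positive control. Mcp1 mRNA by qRT-PCR; fold change = dosed group level / control group level.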
# [11] = target: RAC-alpha serine/threonine-protein kinase (Mus musculus) (UniProt P31750); assay: Stimulation of AKT phosphorylation at 473 residue in mouse RAW264.7 cells at 300 nM measured after 4 to 24 hrs by Western blot analysis; assay type: cell-based
# Sequence of RAC-alpha serine/threonine-protein kinase (Mus musculus) (P31750 whole entry): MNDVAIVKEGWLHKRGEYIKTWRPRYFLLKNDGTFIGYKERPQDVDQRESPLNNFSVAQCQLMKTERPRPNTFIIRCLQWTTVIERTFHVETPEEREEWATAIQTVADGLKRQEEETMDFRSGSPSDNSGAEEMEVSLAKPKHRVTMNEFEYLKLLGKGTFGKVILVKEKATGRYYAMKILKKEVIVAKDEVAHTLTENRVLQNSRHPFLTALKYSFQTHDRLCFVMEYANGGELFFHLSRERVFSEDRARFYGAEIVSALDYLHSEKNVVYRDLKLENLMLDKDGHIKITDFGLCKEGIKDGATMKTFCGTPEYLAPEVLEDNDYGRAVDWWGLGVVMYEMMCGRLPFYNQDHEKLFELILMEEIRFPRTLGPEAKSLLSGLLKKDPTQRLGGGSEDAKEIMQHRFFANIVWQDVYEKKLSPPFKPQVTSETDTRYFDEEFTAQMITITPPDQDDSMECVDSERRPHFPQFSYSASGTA
# Summary of the method: (§3)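 Cell lysates separated by SDS-PAGE, transferred to PVDF and probed for Akt, p-Akt(308), p-Akt(473), Stat3, p-Stat3(Y705), Stat6 and p-Stat6; ECL detection, GAPDH as loading control.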
# [12] = target: T1, Signal transducer and transcription activator 6 (Mus musculus) (UniProt P52633); assay: Stimulation of STAT6 phosphorylation at […] residue in mouse RAW264.7 cells at 300 nM measured after 4 to 24 hrs by Western blot analysis; assay type: cell-based; summary of the method: as §3
# T1 sequence (whole entry): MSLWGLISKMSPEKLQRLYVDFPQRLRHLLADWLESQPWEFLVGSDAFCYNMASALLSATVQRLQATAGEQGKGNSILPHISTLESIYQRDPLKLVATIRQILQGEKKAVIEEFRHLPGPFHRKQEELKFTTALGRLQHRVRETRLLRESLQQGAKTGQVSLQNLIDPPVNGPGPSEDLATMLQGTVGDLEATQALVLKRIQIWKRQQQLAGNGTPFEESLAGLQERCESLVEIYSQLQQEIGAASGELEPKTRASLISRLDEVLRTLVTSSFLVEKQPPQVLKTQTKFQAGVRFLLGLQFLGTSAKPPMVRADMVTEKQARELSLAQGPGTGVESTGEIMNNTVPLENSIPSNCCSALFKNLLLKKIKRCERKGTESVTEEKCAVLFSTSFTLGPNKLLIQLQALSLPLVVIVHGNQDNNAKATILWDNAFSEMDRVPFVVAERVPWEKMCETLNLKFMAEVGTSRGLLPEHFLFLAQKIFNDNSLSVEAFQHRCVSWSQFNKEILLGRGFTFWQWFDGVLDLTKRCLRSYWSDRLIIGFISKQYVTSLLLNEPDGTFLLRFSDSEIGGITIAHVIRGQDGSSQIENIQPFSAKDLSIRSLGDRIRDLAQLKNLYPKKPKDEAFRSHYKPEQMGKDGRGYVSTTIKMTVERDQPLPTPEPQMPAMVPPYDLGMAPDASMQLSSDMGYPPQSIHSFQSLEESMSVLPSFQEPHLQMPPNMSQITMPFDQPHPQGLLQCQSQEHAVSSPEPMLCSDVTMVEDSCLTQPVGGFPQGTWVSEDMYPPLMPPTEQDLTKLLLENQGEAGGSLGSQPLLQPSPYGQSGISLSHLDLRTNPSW
structure (smiles),measurement,setting,value
Cl.Cn1ncc(Cl)c1-c1ccc(C(=O)N[C@@H]2CNCC[C@H]2c2cccc(F)c2)cc1,Activity,Mus musculus [1],inactive
same,Activity,Mus musculus [2],16.6%
same,Activity,Mus musculus [3],12.7%
same,Activity,Mus musculus [4],10.1%
same,inhibition,BMDM,Active
same,inhibition,RAW264.7 [5],Active
same,inhibition,RAW264.7 [6],Active
same,inhibition,RAW264.7 [7],Active
same,Activity,RAW264.7 [8],Active
same,half-life,[9],6.3 h
same,fold induction at 0.3 µM,RAW264.7 [10],1.47
same,Activity,[11],Active
same,Activity,[12],inactive
